# Test results as given in ChEMBL document CHEMBL1938355, “Antimycobacterial activities of 5-alkyl (or halo)-3'-substituted pyrimidine nucleoside analogs” (Bioorg Med Chem Lett, 2012).
# The source made the active and inactive calls. No cut-off for these calls is given here.
# Legend:
# [1] = test system: Mycobacterium tuberculosis; assay: Antimycobacterial activity against Mycobacterium bovis BCG assessed as growth inhibition at 0.5 ug/ml by microplate alamar blue assay; assay type: functional; details: variant bovis BCG, read-out: GI
# How it was run: (§1)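 Strains obtained from ATCC. Tested by microplate alamar blue assay. Compounds made up as 10 mg/mL DMSO stocks, then serially diluted in 7H9GC medium. Final test concentrations were 100, 50, 25, 10, 5, 1 and 0.5, each in triplicate. Experiments were run twice, and mean percent growth inhibition is reported.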
# [2] = test system: Mycobacterium tuberculosis; assay: Antimycobacterial activity against Mycobacterium bovis BCG assessed as growth inhibition at 0.5 to 100 ug/ml by microplate alamar blue assay; assay type: functional, organism-based; details: variant bovis BCG; how it was run: as §1
# [3] = test system: Mycobacterium tuberculosis; assay: Antimycobacterial activity against Mycobacterium bovis BCG assessed as growth inhibition at 100 ug/ml by microplate alamar blue assay; assay type: functional; details: variant bovis BCG, read-out: GI; how it was run: as §1
# [4] = test system: Mycobacterium tuberculosis; assay: Antimycobacterial activity against Mycobacterium bovis BCG assessed as growth inhibition at 50 ug/ml by microplate alamar blue assay; assay type: functional; details: variant bovis BCG, read-out: GI; how it was run: as §1
# [5] = test system: Mycobacterium tuberculosis; assay: Antimycobacterial activity against Mycobacterium bovis BCG assessed as growth inhibition at 10 ug/ml by microplate alamar blue assay; assay type: functional; details: variant bovis BCG, read-out: GI; how it was run: as §1
# [6] = test system: Mycobacterium tuberculosis; assay: Antimycobacterial activity against Mycobacterium bovis BCG assessed as growth inhibition at 1 ug/ml by microplate alamar blue assay; assay type: functional; details: variant bovis BCG, read-out: GI; how it was run: as §1
# [7] = test system: Mycobacterium tuberculosis; assay: Antimycobacterial activity against Mycobacterium bovis BCG by microplate alamar blue assay; assay type: functional; details: variant bovis BCG
Structure (SMILES),growth inhibition (GI) [2],inhibition of growth at 100 µg/mL [3],also measured
CO[C@H]1/C=C/O[C@@]2(C)Oc3c(C)c(O)c4c(O)c(c(/C=N/N5CCN(C)CC5)c(O)c4c3C2=O)NC(=O)/C(C)=C\C=C\[C@H](C)[C@H](O)[C@@H](C)[C@@H](O)[C@@H](C)[C@H](OC(C)=O)[C@@H]1C [RIFAMPIN],–,–,inhibition of growth at 0.5 µg/mL [1]: 100%
CCc1cn([C@H]2C[C@H](I)[C@@H](CO)O2)c(=O)[nH]c1=O,inactive,–,–
O=c1[nH]c(=O)n([C@H]2C[C@H](F)[C@@H](CO)O2)cc1C(F)(F)F,inactive,–,–
CCc1cn([C@H]2CC[C@@H](CO)O2)c(=O)[nH]c1=O,inactive,–,–
[N-]=[N+]=N[C@H]1C[C@H](n2cc(Cl)c(=O)[nH]c2=O)O[C@@H]1CO,–,50%,–
CCc1cn([C@H]2C[C@@H](O)[C@@H](CO)O2)c(=O)[nH]c1=O,inactive,–,–
Cc1cn([C@H]2C[C@H](N)[C@@H](CO)O2)c(=O)[nH]c1=O [3-AMINO- 3-DEOXYTHYMIDINE],–,50%,–
N[C@@H]1CONC1=O [CYCLOSERINE],–,100%,inhibition of growth at 50 µg/mL [4]: 100%; inhibition of growth at 10 µg/mL [5]: 100%; inhibition of growth at 1 µg/mL [6]: 50%; MIC50 [7]: 1 µg/mL
[N-]=[N+]=N[C@H]1C[C@H](n2cc(Br)c(=O)[nH]c2=O)O[C@@H]1CO,–,50%,–
CCc1cn([C@H]2C[C@H](N=[N+]=[N-])[C@@H](CO)O2)c(=O)[nH]c1=O,–,95%,inhibition of growth at 50 µg/mL [4]: 95%; inhibition of growth at 10 µg/mL [5]: 85%; inhibition of growth at 1 µg/mL [6]: 50%; MIC50 [7]: 1 µg/mL
[N-]=[N+]=N[C@H]1C[C@H](n2cc(F)c(=O)[nH]c2=O)O[C@@H]1CO,inactive,–,–
CCc1cn([C@H]2C[C@H](F)[C@@H](CO)O2)c(=O)[nH]c1=O,–,40%,–
